Shown are actives, neighbours in structure and some others; about 2.9% of the full set was active somewhere.
Beta2AR agonist: human beta-2 adrenergic receptor agonism by FAP; response, % (no concentration beside the values); Am2.2-beta2AR cells, FAP receptor internalization, flow cytometry; 340,000 tested, 0.43% active; P07550;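 active = response above a set limit, near 3 SD of response in nonfluorescent compounds, cut at about 42% in these data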
MEKK3 PB1 HTS: MEKK3-MEK5 PB1 interaction, increase or decrease; Q99759; bead-based flow cytometry, Alexa488-MEK5 binding to MEKK3; actives lie on both sides; 0 = blocked by unlabeled MEK5, 100 = vehicle; binding response (% of control), % at 10 µM; 290,000 tested, 1.4% active;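 active = binding response more than 3 SD above or below the average of its plate-row segment, actives on both sides; inconclusive = wells at one plate position flagged as instrument error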;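 note: Alexa488 bead fluorescence after subtracting the streptavidin-only scavenger bead signal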
MEKK2wt PB1 HTS: raises or lowers MEK5 binding to wildtype human MEKK2 PB1 domain; bead flow cytometry, Alexa488-MEK5 binding to MEKK2 WT; actives lie on both sides; binding response (% of control), % at 10 µM; 290,000 tested, 1.1% active; Q9Y2U5; in the data active = binding response below about 67% or above about 130%; inconclusive = no clear call, values can overlap the other calls; inactive = in between
MEKK2 mut-MEK5: signal of MEK5 binding to mutant human MEKK2 PB1 domain; percent response, % at 10 µM; 290,000 tested, 0.35% active; bead flow cytometry, Alexa488-MEK5 binding to MEKK2 mutant; in the data active = percent response above about 24%, passing the limit was not always enough
ATG4B inh: inhibitors of human ATG4B cysteine protease; Q9Y4P1; ATG4B cleavage of LC3-PLA2, NBD-HPC fluorescence, 1 h; inhibition, % at 8.33 µM; 340,000 tested, 0.51% active; AID 504462; in the data active = inhibition above about 40%
Target sequence (Q9Y4P1 whole entry, looked up): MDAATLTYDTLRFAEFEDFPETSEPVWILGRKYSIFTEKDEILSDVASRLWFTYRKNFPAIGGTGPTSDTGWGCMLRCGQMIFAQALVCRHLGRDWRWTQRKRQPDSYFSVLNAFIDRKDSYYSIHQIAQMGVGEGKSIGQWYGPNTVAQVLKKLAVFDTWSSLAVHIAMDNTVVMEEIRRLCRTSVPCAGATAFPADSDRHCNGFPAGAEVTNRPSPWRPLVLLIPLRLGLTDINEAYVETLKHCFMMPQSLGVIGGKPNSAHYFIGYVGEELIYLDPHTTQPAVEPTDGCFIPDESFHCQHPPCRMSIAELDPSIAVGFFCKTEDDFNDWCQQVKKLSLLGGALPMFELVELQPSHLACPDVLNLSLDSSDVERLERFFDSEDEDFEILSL
Dynein transport: blocks dynein driven cargo transport along microtubules | 3617.4 mouse cells, GR-EGFP nuclear translocation imaging; test concentration mostly 20 µM; stimulated with dexamethasone, 1 µM; active compounds read low | 220,000 tested, 0.47% active | z-score, hits read low | AID 1381;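 active = plate z-score of nuclear minus cytoplasmic receptor signal below a set negative limit, without overly bright fluorescence or cell loss, cut at about -3.5 in these data, passing the limit was not always enough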;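 note: z-score of nuclear minus cytoplasmic ring GR-EGFP intensity difference per well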
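medium = tetracycline-free induction medium containing charcoal-stripped FBS | also added = 1.0 µM final dexamethasone stimulus | schedule = 48 h induction, 1 h compound, 30 min dex at 37 °C | technique = fixed, Hoechst-stained cells imaged at 10x for EGFP | measure = GR-EGFP nuclear translocation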
MEKK2wt confirm: raises or lowers MEK5 binding to wildtype human MEKK2, retest; shares compounds with MEKK3 PB1 HTS; bead flow cytometry, Alexa488-MEK5 binding to MEKK2 WT; actives lie on both sides; binding response (% of control), % at 10 µM; 5,900 tested, 2.4% active; in the data active = binding response below about 16% or above about 210%; inactive = in between
MEKK2mut confirm: signal of MEK5 binding to mutant human MEKK2, retest; shares compounds with MEKK3 PB1 HTS; bead flow cytometry, Alexa488-MEK5 binding to MEKK2 mutant; percent response, % at 10 µM; 5,900 tested, 2% active; AID 1893; in the data active = percent response mostly above about 71%, no sharp cut-off; inactive = mostly below about 38%;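 note: higher means compound restores mutant binding toward wildtype level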
MEKK3 confirm: confirmation of inhibitors of MEK5 binding to human MEKK3; shares compounds with MEKK3 PB1 HTS; bead flow cytometry, Alexa488-MEK5 binding to MEKK3; active compounds read low; binding response (% of control), % at 10 µM; 5,900 tested, 1.8% active; AID 1894;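 active = binding response below 72% of control, or above a set upper limit, though filed actives all read lower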;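 note: lower values mean stronger disruption of MEK5 binding to MEKK3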
Beta2AR ag CP1: activates human beta-2 adrenergic receptor | AID 540358 | Am2.2-beta2AR cells, FAP surface receptor, flow cytometry; active compounds read low | 1,100 tested, 25% active | percent response (surface receptor), % at 10 µM | shares compounds with Beta2AR agonist;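 active = surface receptor percent response at or below 58%, roughly 3 SD from nonfluorescent compounds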
B2AR FAP counter: counter-screen for beta-2AR agonists: fluorescence in Am2.2 cells; shares compounds with Beta2AR agonist; FAP fluorogen flow cytometry, fluorescence counterscreen; active compounds read low; calls only at 10 µM; 1,100 tested, under 10 active; AID 588765;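 active = percent response below a set limit in fluorescence channel 1 and below 50% in channel 8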
Each line names hits and unclear results; the compound was inactive in the other large screens (follow-up assays come after a bar, where shown); [ ] = remark or other dose.

COC(=O)C(C)NC(=O)C12CC3CC(C1)CC(c1ccc(C)cc1)(C3)C2 (stereo not drawn)	none (no result: Dynein transport)
COc1ccc(CNCCC(c2ccc(OC)cc2)c2ccccc2OC)cc1 (stereo not drawn)	MEKK2wt PB1 HTS 147.0 (no result: Dynein transport) | MEKK2wt confirm inactive | MEKK2mut confirm inactive | MEKK3 confirm inactive | Beta2AR ag CP1 inactive | B2AR FAP counter inactive
CSc1ccc(CCNC(=O)CN2C(=O)c3cccnc3Oc3ccc(C)cc32)cc1	none (no result: Dynein transport)
COc1ccc(NC(=O)CC#N)cc1OC	none
O=S(=O)(Nc1ccc(-c2nnc(SCc3ccc(Cl)cc3)o2)cc1)c1ccccc1	Beta2AR agonist 43.1, MEKK3 PB1 HTS 131.0 | MEKK2wt confirm inactive | MEKK2mut confirm inactive | MEKK3 confirm inactive | Beta2AR ag CP1 inactive | B2AR FAP counter inactive
CC(NCc1ccc(OCc2ccc(Cl)cc2)cc1)C(O)c1ccccc1 (stereo not drawn)	Beta2AR agonist 79, MEKK2wt PB1 HTS 144 | MEKK2wt confirm inactive | MEKK2mut confirm inactive | MEKK3 confirm inactive | Beta2AR ag CP1 inactive | B2AR FAP counter inactive
Oc1ccccc1CN1CCCN(Cc2ccccc2O)C1	MEKK3 PB1 HTS 124 | MEKK2wt confirm inactive | MEKK2mut confirm inactive | MEKK3 confirm inactive
CC1CC2(C)Oc3ccccc3CC2C(C)C1CNCCCN(C)C (stereo not drawn)	Beta2AR agonist 42.1, MEKK2wt PB1 HTS 139.0 | MEKK2wt confirm inactive | MEKK2mut confirm inactive | MEKK3 confirm inactive | Beta2AR ag CP1 inactive | B2AR FAP counter inactive
CC(CCc1ccc(O)cc1)NCCC(c1ccccc1)c1ccccc1 (stereo not drawn)	MEKK2wt PB1 HTS 144 (no result: Dynein transport) | MEKK2wt confirm inactive | MEKK2mut confirm inactive | MEKK3 confirm inactive | Beta2AR ag CP1 inactive | B2AR FAP counter inactive
COc1ccc(C(CCNCc2ccc(N(C)C)cc2)c2ccccc2OC)cc1 (stereo not drawn)	MEKK2wt PB1 HTS 148 (no result: Dynein transport) | MEKK2wt confirm inactive | MEKK2mut confirm inactive | MEKK3 confirm inactive | Beta2AR ag CP1 inactive | B2AR FAP counter inactive
CC(C)(C)CC(=O)Nc1cc(S(=O)(=O)N2CCCCCC2)ccc1Cl	none
CCCCCCCCCn1c2c(c(=N)c3c1CCC3)CCCC2	Beta2AR agonist 80, MEKK2wt PB1 HTS 177 | MEKK2wt confirm inactive | MEKK2mut confirm inactive | MEKK3 confirm inactive | Beta2AR ag CP1 inactive | B2AR FAP counter inactive
COc1ccccc1Nc1nc(NCc2ccco2)c2ccccc2n1	MEKK2wt PB1 HTS 177 | MEKK2wt confirm inactive | MEKK2mut confirm inactive | MEKK3 confirm inactive | Beta2AR ag CP1 inactive | B2AR FAP counter inactive
CCN(CC)CCC(c1ccc(N(C)C)cc1)c1c(O)cc(OC)cc1OC (stereo not drawn)	MEKK2wt PB1 HTS 138.0 | MEKK2wt confirm inactive | MEKK2mut confirm inactive | MEKK3 confirm inactive
Cc1ccc(NC(=S)NC(=O)C2CCCCC2)c(Br)c1	none (no result: MEKK3 PB1 HTS, MEKK2wt PB1 HTS, MEKK2 mut-MEK5, Dynein transport)
Oc1ccccc1/C=N/Nc1nc2ccccc2o1	none | Beta2AR ag CP1 inactive | B2AR FAP counter inactive
COc1cccc(-c2ccc(NC(=O)C3CCCN(Cc4cnn(C(C)C)c4)C3)cc2)c1 (stereo not drawn)	MEKK2wt PB1 HTS 147.0 (no result: Dynein transport) | MEKK2wt confirm inactive | MEKK2mut confirm inactive | MEKK3 confirm inactive | Beta2AR ag CP1 inactive | B2AR FAP counter inactive
O=C1C=CC(=O)N1CCCCCCCCCCN1C(=O)C=CC1=O	none (no result: MEKK3 PB1 HTS, MEKK2wt PB1 HTS, MEKK2 mut-MEK5, Dynein transport)
CCCc1cc(C(=O)Nc2ccc(C(=O)c3ccc(C)cc3)cc2)n(C)n1	none (no result: Dynein transport)
Cc1ccc2c(c1)[C@H]1[C@H](CO2)[C@H](c2ccccc2)[C@]2(C)C(=O)N(Cc3ccc(F)cc3)CC(=O)N12	none (no result: MEKK3 PB1 HTS, MEKK2wt PB1 HTS, MEKK2 mut-MEK5, Dynein transport)
COc1ccc(CNC(C)CCc2ccccc2)cc1 (stereo not drawn)	none (no result: Dynein transport)
COc1ccccc1C(=O)Nc1ccc2c(c1)nc(CN1CCN(C(C)=O)CC1)n2C	Beta2AR agonist 52.9, MEKK3 PB1 HTS 67.0[inhibitor] | MEKK2wt confirm inactive | MEKK2mut confirm inactive | MEKK3 confirm inactive | Beta2AR ag CP1 inactive | B2AR FAP counter inactive
CCN(c1ccccc1)S(=O)(=O)c1cc(C(=O)Nc2ccc(Br)cc2)ccc1F	none
CCOC(=O)c1cc(C)n(-c2ccc(Cl)cc2)c1C	none
COc1ccc(C(CCNC(C)c2ccccc2)c2ccc(F)cc2)cc1 (stereo not drawn)	Beta2AR agonist 42.0, MEKK2wt PB1 HTS 156.0 | MEKK2wt confirm inactive | MEKK2mut confirm inactive | MEKK3 confirm inactive | Beta2AR ag CP1 inactive | B2AR FAP counter inactive
CC(C)c1ccc(NC2CCCN(C(=O)c3cscn3)C2)cc1 (stereo not drawn)	none (no result: Dynein transport)
OCc1nc2ccccc2n1CCCCOc1ccccc1	none (no result: MEKK3 PB1 HTS, MEKK2wt PB1 HTS, MEKK2 mut-MEK5, Dynein transport)
COc1ccc(C2C(C(=O)N3CCC(C(N)=O)CC3)CC(=O)N2c2ccc(OC)cc2)cc1 (stereo not drawn)	none
C=CCN1C(=O)c2oc3ccccc3c(=O)c2C1c1ccc(O)c(OC)c1 (stereo not drawn)	none | Beta2AR ag CP1 inactive | B2AR FAP counter inactive
Cc1ccc(S(=O)(=O)Nc2ccc(O)c3cccnc23)cc1	none (no result: Dynein transport) | Beta2AR ag CP1 inactive | B2AR FAP counter inactive
c1ccc(CNc2nc(N3CCN(Cc4ccccc4)CC3)nc3ccccc23)cc1	MEKK2wt PB1 HTS 161.0 | MEKK2wt confirm inactive | MEKK2mut confirm inactive | MEKK3 confirm inactive | Beta2AR ag CP1 inactive | B2AR FAP counter inactive
CC1(C)Cc2c(c(-c3ccco3)nc3sc4c(NCC5CCCO5)ncnc4c23)CO1 (stereo not drawn)	Beta2AR agonist 83.1, MEKK3 PB1 HTS 143.0 | MEKK2wt confirm inactive | MEKK2mut confirm inactive | MEKK3 confirm inactive | Beta2AR ag CP1 10.1 | B2AR FAP counter inactive
O=C(CSc1nc2nn(-c3ccccc3)c(=O)c-2c2n1CCCCC2)Nc1ccccc1[N+](=O)[O-]	none (no result: MEKK3 PB1 HTS, MEKK2wt PB1 HTS, MEKK2 mut-MEK5, Dynein transport)
Cc1nn(CC(=O)Nc2cccc(Cl)c2)c(=O)c2cc(-c3ccccc3)nn12	none (no result: Dynein transport)

Bioassay records deposited in PubChem BioAssay by several laboratories.
